The list is not random: actives were taken first. Their share in the collection is about 3.1%.
KCNQ1 block: human KCNQ1 channel inhibition. CHO-K1 KCNQ1, FluxOR thallium flux fluorescence; hits give high values. B-score at 10 µM. actives 1.3% (n = 310,000). AID 2642;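 active = compounds whose thallium flux B-score, printed positive for inhibition, exceeds three library SD while starting fluorescence stays within three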;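 also: channel opened by potassium depolarization with thallium stimulus after 20 min compound exposure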
KCNQ1 pot: human KCNQ1 channel potentiation or activation | P51787 | CHO-K1 KCNQ1, thallium flux FluxOR fluorescence; hits give high values | B-score at 10 µM | actives 0.35% (n = 310,000) | AID 2648;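 active = fluorescence ratio B-score, a plate-corrected score, at least three library SD, with initial intensity B-score within 5 SD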
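System: Stable KCNQ1 CHO-K1 line | Incubation: 90 min dye loading and 20 min compound exposure, both at room temperature | Measure: Ratio B score | Medium: Assay buffer for compound exposure, DMSO matched across wells | Compound dosing: Single-concentration screen | Probe or stimulus: K+/Tl+ depolarizing stimulus | Measured by: Kinetic FluxOR fluorescence, 10 s baseline plus 110 s post-stimulus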
KCNK9 inh: blocks the human KCNK9 two-pore domain potassium channel | AID 488922 | B-score at 10 µM | Q9NPC2 | HEK293 KCNK9, FluxOR thallium flux fluorescence; hits give low values | actives 1.2% (n = 310,000);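 active = ratio B-score over 3 SD below the library mean, with starting fluorescence within 5 SD of its mean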;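 also: negative B-score means less thallium flux so channel inhibition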
Target sequence (Q9NPC2 whole entry, looked up, the tested form may be a part): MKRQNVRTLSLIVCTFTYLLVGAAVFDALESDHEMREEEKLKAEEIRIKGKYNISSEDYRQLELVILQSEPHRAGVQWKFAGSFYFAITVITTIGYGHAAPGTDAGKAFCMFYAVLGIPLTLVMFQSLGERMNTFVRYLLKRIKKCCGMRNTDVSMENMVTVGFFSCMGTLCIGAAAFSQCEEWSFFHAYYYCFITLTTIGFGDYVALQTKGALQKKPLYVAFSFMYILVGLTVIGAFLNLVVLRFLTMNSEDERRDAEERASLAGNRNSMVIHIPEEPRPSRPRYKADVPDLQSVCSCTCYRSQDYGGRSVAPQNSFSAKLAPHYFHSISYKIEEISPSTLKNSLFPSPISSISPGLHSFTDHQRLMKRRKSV
hERG protect: shields human hERG channel from block by proarrhythmic agents; Q12809; actives 0.51% (n = 310,000); AID 1511; activation (rescue from dofetilide block), less the hit threshold, % at 10 µM; CHO-hERG, FluxOR thallium flux, dofetilide IC70 present;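 active = activation above the mean of controls blocked by dofetilide plus 5 SD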;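 also: thallium influx through hERG after potassium depolarization seen as dye fluorescence rise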
KCNK3 block: human KCNK3 channel inhibition, primary screen; O14649; CHO-KCNK3 thallium flux, FluxOR fluorescence; hits give low values; B-score at 10 µM; actives 0.84% (n = 340,000); AID 602410;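 active = B-score under library mean minus 4 SD, starting fluorescence ratio at most library mean plus 5 SD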;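 also: more negative B-score means stronger inhibition of thallium flux through KCNK3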
A number is an active result; i = inactive; nt = not tested or not shown.

SMILES	KCNQ1 block	KCNQ1 pot	KCNK9 inh	hERG protect	KCNK3 block
O=C(c1cc(C(=O)NCc2ccccc2)c(=O)n(Cc2ccccc2)c1)c1cc(Br)ccc1O	6	i	i	i	i
CCOC(=O)CC(SP1(=S)OCC2(CCCCC2)CO1)C(=O)OCC (centres undefined)	nt	nt	nt	nt	i
CC1CCC(NC(=O)CNC(=S)N2CC3CC(C2)c2cccc(=O)n2C3)CC1 (centres undefined)	i	i	i	i	i
CC12CC(O)C3C(CCC4=CC(=O)CCC43C)C1CCC2=O (centres undefined)	nt	nt	nt	nt	i
CCOC(=O)c1cncn1[C@@H](C)c1ccccc1	nt	nt	nt	nt	i
Oc1ccc(-[n+]2c(-c3ccccc3)cc(-c3ccccc3)cc2-c2ccccc2)cc1	10	i	-7.3	i	i
O=C([O-])c1ccc(-[n+]2c(-c3ccccc3)cc(-c3ccccc3)cc2-c2ccccc2)cc1	i	i	i	i	i
Cn1cc(C(=O)NCc2ccccc2)c2ccccc21	i	i	i	i	i
CCOc1cccc(CNCCc2c(C)[nH]c3ccc(OC(F)(F)F)cc23)c1O	12	i	i	i	i
CNC(=O)Oc1ccccc1OC(C)C	nt	nt	nt	nt	i
CC[n+]1c(/C=C/C=C/c2ccc(N(C)C)cc2)sc2ccccc21	i	i	-6.6	i	-11
COC(=O)C(C)Oc1cc(C)cc2oc(=O)c3c(c12)CCCC3 (centres undefined)	i	i	i	i	-9.2
CC[n+]1c(/C=C/N(C)c2ccccc2)sc2ccc(Cl)cc21	6	i	i	i	i
CCn1c(O)c(C=Nc2ccc(N3CCOCC3)cc2)c(=O)n(CC)c1=S	7	i	i	i	i
C/C(=N\Nc1cccc2ccccc12)c1c(O)n(Cc2ccccc2)c(=O)[nH]c1=O	i	i	-7.2	i	i
O=C(CCCN1CCC2(CC1)C(=O)NCN2c1ccccc1)c1ccc(F)cc1	i	23	i	i	i
CC(=O)OC(C)(C)/C=C/C(=O)C(C)(O)C1[C@H](O)C[C@@]2(C)C3CC=C4C(CC[C@@H](O)C4(C)C)[C@]3(CO)C(=O)C[C@]12C (some centres undefined)	i	13	i	i	i
C[C@]12CCC3C(CC[C@H]4[C@@H](O)[C@H](O)CC[C@]34C)C1CCC2=O (some centres undefined)	nt	nt	nt	nt	i
CC/C(=N\NC(=O)c1ccccc1)c1c(O)n(C2CCCCC2)c(=O)[nH]c1=O	7	i	i	i	i
Oc1ccc(Cl)c(Cl)c1Cl	nt	nt	nt	nt	i
C[C@]12CC[C@H](O)C[C@H]1CC[C@@H]1[C@@H]2CC[C@]2(C)C(=O)CC[C@@H]12	nt	nt	nt	nt	i
COc1ccc(-[n+]2c(-c3ccccc3)cc(-c3ccccc3)cc2-c2ccccc2)cc1	6	i	-8.8	i	nt
O=C1c2ccccc2C2(c3ccc(Cl)cc3)NCCN12 (centres undefined)	i	i	i	4.8	i
CCCCn1c(=O)c(C(=O)Nc2cnccn2)c(O)c2ccccc21	9	i	i	i	i
COc1ccc(/C=C/C=C2C(=O)NC(=S)NC2=O)cc1	nt	nt	nt	nt	i
SMILES	KCNQ1 block	KCNQ1 pot	KCNK9 inh	hERG protect	KCNK3 block
CC(=O)OC1C(=O)OCC23CCC4(C)OC4C2OC2CC(OC(=O)C=CC=CC(=O)OCCC1C)C3(C)C21CO1 (centres undefined)	nt	nt	nt	nt	i
c1ccc(-c2ccc(-c3n(-c4ccccn4)c4ccccc4[n+]3-c3ccccn3)cc2)cc1	9	i	i	i	i
c1ccc(C[n+]2ccccc2)cc1	7	i	i	i	i
COc1cc(CN2CC=C(c3ccc(F)cc3)CC2)cc(OC)c1	i	i	i	i	i
CC1=CC2/C=C(\C)CCC(O)C(O)/C=C/C(=O)C23C(=O)NC(CC(C)C)C3C1C (centres undefined)	i	10	i	i	i
O=c1[nH]c(=S)n(CCC2=CCCCC2)c(O)c1C=NC1CCN(Cc2ccccc2)CC1	7	i	i	i	i
Cc1noc(C)c1CSCC(=O)Nc1ccc(C#N)c(Cl)c1	nt	nt	nt	nt	i
O=c1[nH]c(=S)[nH]c(O)c1/C=C1/C=c2ccccc2=N1	i	i	i	45	i
Cc1nn(CC(C)C)c(Cl)c1C(=O)NC1CCCCC1	nt	nt	nt	nt	i
COc1cccc(C(=O)C2CCCN(Cc3cccc(C)n3)C2)c1 (centres undefined)	i	i	i	i	i

Screening results as filed in PubChem.
